Activity calls are given as the source filed them. The rule behind the calls is not given here.
Experiments:
Mus musculus [1] = assay: Analgesic activity in Swiss Albino mouse assessed as inhibition of acetic acid-induced writhing responses at 100 mg/kg, ip; assay type: functional; conditions: for inhibition in vivo at 100 mg/kg: route intraperitoneal
Outline: (§1)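 Mice in groups of six dosed i.p. at 100 mg/kg, controls receiving 30% v/v PEG 400 in water. Writhing induced by i.p. 0.1 mL of 3% v/v acetic acid 1 h after drug. Writhes (abdominal stretch with at least one hind limb extended) counted over 30 min; % inhibition calculated. Mean ± SEM, Student's t test.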

Mus musculus [2] = assay: Anticonvulsant activity in Swiss Albino mouse at 300 mg/kg, ip after 0.5 hr by scPIC test; assay type: functional, organism-based; parameters: dose 300 mg/kg
Outline: (§2)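 Mice (Swiss, 20-25 g) given i.p. doses of 30, 100 and 300 mg/kg under ADD program protocols, three per group, examined at 0.5 and 4 h in MES, scPTZ, scSTY or scPIC seizure tests. Value is the minimum dose protecting half or more of the mice.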

Mus musculus [3] = assay: Anticonvulsant activity in Swiss Albino mouse at 300 mg/kg, ip after 0.5 hr by scSTY test; assay type: functional, organism-based; parameters: dose 300 mg/kg; outline: as §2
Mus musculus [4] = assay: Analgesic activity in Swiss Albino mouse assessed as number of acetic acid-induced writhing per 30 min after 100 mg/kg, ip; assay type: functional; outline: as §1
Mus musculus [5] = assay: Anticonvulsant activity in Swiss Albino mouse at 300 mg/kg, ip after 4 hrs by scPIC test; assay type: functional, organism-based; parameters: dose 300 mg/kg; outline: as §2
Mus musculus [6] = assay: Anticonvulsant activity in Swiss Albino mouse at 300 mg/kg, ip after 0.5 hr by MES test; assay type: functional, organism-based; parameters: dose 300 mg/kg; outline: as §2
Mus musculus [7] = assay: Anticonvulsant activity in Swiss Albino mouse at 300 mg/kg, ip after 4 hrs by scSTY test; assay type: functional, organism-based; parameters: dose 300 mg/kg; outline: as §2
Mus musculus [8] = assay: Neurotoxicity in Swiss Albino mouse at 300 mg/kg, ip after 0.5 hr by rotarod test; assay type: functional, organism-based; parameters: dose 300 mg/kg
Outline: (§3)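 Swiss mice (20-25 g) are trained on an accelerating rotorod (10 rpm, 3.2 cm rod), then injected i.p. at 30, 100 or 300 mg/kg, with three per group. Neurotoxicity means failure to keep equilibrium for at least 1 min in each of three trials, checked at 0.5 and 4 h. The value reported is the minimum dose affecting half or more of the mice.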

Mus musculus [9] = assay: Neurotoxicity in Swiss Albino mouse at 300 mg/kg, ip after 4 hrs by rotarod test; assay type: functional, organism-based; parameters: dose 300 mg/kg; outline: as §3
Mus musculus [10] = assay: Anticonvulsant activity in Swiss Albino mouse at 300 mg/kg, ip after 0.5 hr by scPTZ test; assay type: functional, organism-based; parameters: dose 300 mg/kg; outline: as §2
Mus musculus [11] = assay: Anticonvulsant activity in Swiss Albino mouse at 300 mg/kg, ip after 4 hrs by MES test; assay type: functional, organism-based; parameters: dose 300 mg/kg; outline: as §2
Rattus norvegicus [12] = assay: Effect on spontaneous pain in Sprague-Dawley rat SNL model assessed as duration of paw withdrawal at 100 mg/kg, ip after 1.5 hrs; assay type: functional; conditions: route intraperitoneal
Outline: (§4)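 Rats underwent left L5 spinal nerve ligation (Kim and Chung) under i.p. pentobarbital (65 mg/kg). Spontaneous pain is recorded for 5 min after 10 min acclimatization, as cumulative duration the ipsilateral paw is lifted, excluding locomotor lifts. Dosing is 100 mg/kg i.p. in 30% v/v PEG 400/water, with testing at 0.5–2.5 h. Four rats, mean ± SEM versus predrug, one-way ANOVA with Bonferroni.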

Rattus norvegicus [13] = assay: Effect on spontaneous pain in Sprague-Dawley rat SNL model assessed as duration of paw withdrawal at 100 mg/kg, ip after 2.5 hrs; assay type: functional; conditions: route intraperitoneal; outline: as §4
Rattus norvegicus [14] = assay: Antihyperalgesic effects in Sprague-Dawley rat SNL model assessed as duration of paw withdrawal at 100 mg/kg, ip after 2 hrs, ip; assay type: functional; conditions: route intraperitoneal
Outline: (§5)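 L5 SNL rats (n = 4), dosed 100 mg/kg i.p. (vehicle 30% v/v PEG 400 in water). Pin-prick to midplantar ipsilateral left hindpaw; withdrawal duration, mean of three responses; ≥2 s defined abnormal. Mean ± SEM; one-way ANOVA with Bonferroni versus predrug.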

Rattus norvegicus [15] = assay: Effect on spontaneous pain in Sprague-Dawley rat SNL model assessed as duration of paw withdrawal at 100 mg/kg, ip after 1 hr; assay type: functional; conditions: route intraperitoneal; outline: as §4
Rattus norvegicus [16] = assay: Antihyperalgesic effects in Sprague-Dawley rat SNL model assessed as duration of paw withdrawal at 100 mg/kg, ip after 0.5 hr, ip; assay type: functional; conditions: route intraperitoneal; outline: as §5
Rattus norvegicus [17] = assay: Antihyperalgesic effects in Sprague-Dawley rat SNL model assessed as duration of paw withdrawal at 100 mg/kg, ip after 1 hr, ip; assay type: functional; conditions: route intraperitoneal; outline: as §5
Rattus norvegicus [18] = assay: Effect on spontaneous pain in Sprague-Dawley rat SNL model assessed as duration of paw withdrawal at 100 mg/kg, ip after 2 hrs; assay type: functional; conditions: route intraperitoneal; outline: as §4
Rattus norvegicus [19] = assay: Effect on spontaneous pain in Sprague-Dawley rat SNL model assessed as duration of paw withdrawal at 100 mg/kg, ip after 0.5 hr; assay type: functional; conditions: route intraperitoneal; outline: as §4
Rattus norvegicus [20] = assay: Antihyperalgesic effects in Sprague-Dawley rat SNL model assessed as duration of paw withdrawal at 100 mg/kg, ip after 2.5 hrs, ip; assay type: functional; conditions: route intraperitoneal; outline: as §5
Rattus norvegicus [21] = assay: Antihyperalgesic effects in Sprague-Dawley rat SNL model assessed as duration of paw withdrawal at 100 mg/kg, ip after 1.5 hrs, ip; assay type: functional; conditions: route intraperitoneal; outline: as §5
Rattus norvegicus [22] = assay: Anti-dynamic allodynia effect in Sprague-Dawley rat SNL model assessed as latency to paw withdrawal 100 mg/kg, ip after 1 hr; assay type: functional; conditions: route intraperitoneal
Outline: (§6)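 Left L5 spinal nerve ligation rats, tested preoperatively and 9 days postoperatively, then given 100 mg/kg i.p. (vehicle 30% v/v PEG 400 in water). After 10 min acclimatization, plantar surface of affected paw stroked mildly with a cotton-bud; paw lift response recorded. n = 4; retested 0.5-2.5 h post-dose.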

Rattus norvegicus [23] = assay: Anti-dynamic allodynia effect in Sprague-Dawley rat SNL model assessed as latency to paw withdrawal 100 mg/kg, ip after 2.5 hrs; assay type: functional; conditions: route intraperitoneal; outline: as §6
Rattus norvegicus [24] = assay: Anti-dynamic allodynia effect in Sprague-Dawley rat SNL model assessed as latency to paw withdrawal 100 mg/kg, ip after 2 hrs; assay type: functional; conditions: route intraperitoneal; outline: as §6
Rattus norvegicus [25] = assay: Antihyperalgesic effects in Sprague-Dawley rat CCI model assessed as duration of paw withdrawal at 100 mg/kg, ip after 1.5 hrs; assay type: functional; conditions: route intraperitoneal
Rattus norvegicus [26] = assay: Antihyperalgesic effects in Sprague-Dawley rat CCI model assessed as duration of paw withdrawal at 100 mg/kg, ip after 2.5 hrs; assay type: functional; conditions: route intraperitoneal
Rattus norvegicus [27] = assay: Antihyperalgesic effects in Sprague-Dawley rat CCI model assessed as duration of paw withdrawal at 100 mg/kg, ip after 2 hrs; assay type: functional; conditions: route intraperitoneal
Rattus norvegicus [28] = assay: Anti-dynamic allodynia effect in Sprague-Dawley rat SNL model assessed as latency to paw withdrawal 100 mg/kg, ip after 1.5 hrs; assay type: functional; conditions: route intraperitoneal; outline: as §6
Rattus norvegicus [29] = assay: Antihyperalgesic effects in Sprague-Dawley rat CCI model assessed as duration of paw withdrawal at 100 mg/kg, ip after 1 hr; assay type: functional; conditions: route intraperitoneal
Rattus norvegicus [30] = assay: Anti-dynamic allodynia effect in Sprague-Dawley rat SNL model assessed as latency to paw withdrawal 100 mg/kg, ip after 0.5 hr; assay type: functional; conditions: route intraperitoneal; outline: as §6
Rattus norvegicus [31] = assay: Antihyperalgesic effects in Sprague-Dawley rat CCI model assessed as duration of paw withdrawal at 100 mg/kg, ip after 0.5 hr; assay type: functional; conditions: route intraperitoneal
Rattus norvegicus [32] = assay: Effect on spontaneous pain in Sprague-Dawley rat CCI model assessed as duration of paw withdrawal at 100 mg/kg, ip after 1 hr; assay type: functional; conditions: route intraperitoneal
Outline: (§7)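 CCI rats (n = 4) dosed 100 mg/kg i.p. (vehicle 30% v/v PEG 400 in water). After 10 min acclimatization in a cage 5 cm above ground, cumulative time the ipsilateral paw was held off the floor over 5 min recorded, excluding locomotion lifts. Mean ± SEM; ANOVA/Bonferroni versus predrug.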

Rattus norvegicus [33] = assay: Effect on spontaneous pain in Sprague-Dawley rat CCI model assessed as duration of paw withdrawal at 100 mg/kg, ip after 2 hrs; assay type: functional; conditions: route intraperitoneal
Outline: (§8)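 Unilateral CCI of sciatic nerve (Bennett and Xie) in Sprague-Dawley rats under i.p. pentobarbital sodium (65 mg/kg). Spontaneous pain is scored over 5 min after 10 min acclimatization, as cumulative time the ipsilateral paw is held off the floor. Paw lifts from locomotion or repositioning are excluded. Drug is given at 100 mg/kg i.p. with 30% v/v PEG 400 vehicle. Mean ± SEM, n = 4, compared with predrug by ANOVA/Bonferroni.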

Rattus norvegicus [34] = assay: Effect on spontaneous pain in Sprague-Dawley rat CCI model assessed as duration of paw withdrawal at 100 mg/kg, ip after 1.5 hrs; assay type: functional; conditions: route intraperitoneal; outline: as §8
Rattus norvegicus [35] = assay: Effect on spontaneous pain in Sprague-Dawley rat CCI model assessed as duration of paw withdrawal at 100 mg/kg, ip after 2.5 hrs; assay type: functional; conditions: route intraperitoneal; outline: as §8
Rattus norvegicus [36] = assay: Effect on spontaneous pain in Sprague-Dawley rat CCI model assessed as duration of paw withdrawal at 100 mg/kg, ip after 0.5 hr; assay type: functional; conditions: route intraperitoneal; outline: as §7

SMILES | inhibition in vivo at 100 mg/kg (Mus musculus [1]) [%] | Activity (Mus musculus [2]) | Activity (Mus musculus [3]) | Activity (Mus musculus [4]; route intraperitoneal) | Activity (Mus musculus [5]) | Activity (Mus musculus [6]) | Activity (Mus musculus [7]) | Activity (Mus musculus [8]) | Activity (Mus musculus [9]) | Activity (Mus musculus [10]) | Activity (Mus musculus [11]) | Activity (Rattus norvegicus [12]) [s] | Activity (Rattus norvegicus [13]) [s] | Activity (Rattus norvegicus [14]) [s] | Activity (Rattus norvegicus [15]) [s] | Activity (Rattus norvegicus [16]) [s] | Activity (Rattus norvegicus [17]) [s] | Activity (Rattus norvegicus [18]) [s] | Activity (Rattus norvegicus [19]) [s] | Activity (Rattus norvegicus [20]) [s] | further results
CC(=O)Oc1ccccc1C(=O)O [ASPIRIN] | 97 | inactive | inactive | 5.7 | inactive | inactive | inactive | inactive | inactive | inactive | inactive | – | – | – | – | – | – | – | – | – | –
O=C(O)CCCNC(=O)NN=C(c1ccccc1)c1ccccc1 | 93 | Active | Active | 13.3 | Active | Active | Active | Active | inactive | inactive | inactive | 13.4 | 8.8 | 13.7 | 18.5 | 18.4 | 19.9 | 10.9 | 15.1 | 15 | Activity (Rattus norvegicus [21]): 18.5 s
C/C(=N\NC(=O)NCCCC(=O)O)c1ccc([N+](=O)[O-])cc1 | 67 | inactive | inactive | 61 | inactive | inactive | inactive | inactive | inactive | inactive | inactive | – | – | – | – | – | – | – | – | – | –
O=C(O)CCCNC(=O)NN=C1CCCCC1 | 82 | Active | inactive | 32 | inactive | inactive | inactive | inactive | inactive | Active | inactive | 10.8 | 10.8 | 11.3 | 20.2 | 14.7 | 19.7 | 10.6 | 21.2 | 12.8 | Activity (Rattus norvegicus [22]): 5.6 s; Activity (Rattus norvegicus [23]): 0.24 s; Activity (Rattus norvegicus [24]): 0.2 s; Activity (Rattus norvegicus [25]): 4.8 s; Activity (Rattus norvegicus [26]): 7 s; Activity (Rattus norvegicus [27]): 5.2 s; Activity (Rattus norvegicus [28]): 1.8 s; Activity (Rattus norvegicus [29]): 24.8 s; Activity (Rattus norvegicus [30]): 5.2 s; Activity (Rattus norvegicus [31]): 20.3 s; Activity (Rattus norvegicus [21]): 15.6 s
CCC1(C)CC(=O)NC1=O (stereo unspecified) | – | inactive | inactive | – | inactive | inactive | inactive | inactive | inactive | Active | inactive | – | – | – | – | – | – | – | – | – | Activity (Mus musculus [1]): inactive; Activity (Mus musculus [4]): inactive
O=C(O)CCCNC(=O)N/N=C/c1ccc([N+](=O)[O-])cc1 | 90 | inactive | inactive | 18.7 | inactive | inactive | inactive | Active | inactive | inactive | inactive | – | – | – | – | – | – | – | – | – | Activity (Rattus norvegicus [32]): 9.2 s; Activity (Rattus norvegicus [22]): 4.3 s; Activity (Rattus norvegicus [23]): 1.34 s; Activity (Rattus norvegicus [33]): 11.3 s; Activity (Rattus norvegicus [34]): 13.6 s; Activity (Rattus norvegicus [24]): 1.8 s; Activity (Rattus norvegicus [35]): 17.2 s; Activity (Rattus norvegicus [28]): 1.5 s; Activity (Rattus norvegicus [30]): 14.5 s; Activity (Rattus norvegicus [36]): 10.2 s

Source: ChEMBL document CHEMBL1139875, “Discovery of 4-aminobutyric acid derivatives possessing anticonvulsant and antinociceptive activities: a hybrid pharmacophore approach” (2007)
